Values belong to the compound of their own block, whether it stands above or below them. Active and inactive are the calls of the source. The rule behind the calls is not given here.
How the values were obtained:
in vitro [1] = settings: human, HepG2 cells
[2] = Hepatotoxicity against human HepG2 cells assessed as cell viability at 10 uM after 24 hrs by MTT assay relative to control; assay type: toxicity, cell-based; settings: read-out: Activity
How it was run: (§1)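 HepG2 cells (EMEM, 10% FBS, 37 °C, 5% CO₂) were seeded at 1 × 10⁴ per well and cultured overnight. They were then exposed to increasing compound concentrations for 24 h. MTT reagent was added for 3 h and formazan crystals dissolved before reading. Data are mean ± SD of at least three independent experiments, relative to untreated control.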

in vitro [3] = settings: human, HepG2 cells; remark: listed apart in the source
[4] = Hepatotoxicity against human HepG2 cells assessed as cell viability at 100 uM after 24 hrs by MTT assay relative to control
[5] = Hepatotoxicity against human HepG2 cells assessed as cell viability at 50 uM after 24 hrs by MTT assay relative to control
[6] = Hepatotoxicity against human HepG2 cells assessed as cell viability at 25 uM after 24 hrs by MTT assay relative to control; assay type: toxicity, cell-based; settings: read-out: Activity
How it was run: as §1

in vitro [7] = settings: human, HepG2 cells; remark: listed apart in the source
in vitro [8] = settings: human, HepG2 cells; remark: listed apart in the source
Rattus norvegicus = test: Anticonvulsant activity in po dosed Sprague-Dawley rat assessed as protection against subcutaneous dosed pentetrazol-induced seizures after 0.5 hrs; assay type: functional
How it was run: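 Sprague-Dawley rats received graded oral doses suspended or dissolved in 0.5% methylcellulose. Challenge was maximal electroshock or subcutaneous pentetrazol at the stated time after dosing.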

Mus musculus [9] = test: Anticonvulsant activity in ip dosed albino Carworth Farms No.1 mouse assessed as protection against 6-Hz electroshock-induced seizures after 0.25 hrs; assay type: functional; settings: Carworth Farms No.1, ip
How it was run: (§2)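 Quantitative i.p. evaluation in Carworth Farms No.1 albino mice, with graded doses in 0.5% methylcellulose. MES, scPTZ or 6-Hz (32 mA) seizure tests were run at 0.25 h.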

Mus musculus [10] = test: Anticonvulsant activity in ip dosed albino Carworth Farms No.1 mouse assessed as protection against subcutaneous dosed pentetrazol-induced seizures after 0.25 hrs; assay type: functional; settings: Carworth Farms No.1, 0.25 h
How it was run: as §2

Salmonella typhimurium = test: Mutagenicity in Salmonella typhimurium TA98 assessed as number of revertants at 10 ug/plate by Ames test (reference value: 23 +/- 3); assay type: toxicity, organism-based; settings: salmonella enterica subsp. enterica serovar typhimurium
[11] = Lipophilicity of the compound using 95% methanol in water at 1 mg/ml by RT-TLC analysis; assay type: physicochemical; settings: buffer
How it was run: (§3)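 Reversed-phase TLC with a methanol–water mobile phase at the stated methanol content (v/v). Compounds were spotted from 1 mg/mL methanol solutions after 1 h chamber saturation and located under UV light. Rf was measured and RM = log(1/Rf − 1) calculated.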

Mus musculus [12] = test: Neurotoxicity in albino Carworth Farms No.1 mouse at 300 mg/kg, ip after 4 hrs by rotarod test; assay type: toxicity, organism-based; settings: in vivo
How it was run: (§4)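 Mice (albino Carworth Farms No.1) were dosed i.p. at 30, 100 or 300 mg/kg in 0.5% methylcellulose. They were tested 0.5 and 4 h later on a 1-inch knurled rod rotating at 6 rpm. Neurotoxicity was scored if a mouse could not stay on the rod for at least 1 min in each of three trials. Results are given as animals toxic/animals tested, with deaths noted.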

[13] = Lipophilicity of the compound using 65% methanol in water at 1 mg/ml by RT-TLC analysis; assay type: physicochemical; settings: buffer
How it was run: as §3

Mus musculus [14] = test: Neurotoxicity in albino Carworth Farms No.1 mouse at 30 mg/kg, ip after 4 hrs by rotarod test; assay type: toxicity, organism-based; settings: in vivo
How it was run: as §4

Mus musculus [15] = test: Anticonvulsant activity in albino Carworth Farms No.1 mouse assessed as protection against 6-Hz electroshock-induced seizures at 100 mg/kg, ip after 1 hr; assay type: functional, organism-based
How it was run: (§5)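 Carworth Farms No.1 albino mice were dosed i.p. at 100 mg/kg (0.5% methylcellulose solution or suspension). 6-Hz seizures were induced at 32 mA at 0.25, 0.5, 1.0, 2.0 and 4 h after injection. Results are given as animals protected / animals tested.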

Mus musculus [16] = test: Anticonvulsant activity in albino Carworth Farms No.1 mouse assessed as protection against 6-Hz electroshock-induced seizures at 100 mg/kg, ip after 4 hrs; assay type: functional, organism-based
How it was run: as §5

Mus musculus [17] = test: Anticonvulsant activity in albino Carworth Farms No.1 mouse assessed as protection against maximal electroshock-induced seizures at 100 mg/kg, ip after 0.5 hrs; assay type: functional, organism-based
How it was run: (§6)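 Mouse i.p. screen in Carworth Farms No.1 albino mice at 30, 100 or 300 mg/kg in 0.5% methylcellulose. Testing was at 0.5 and 4 h after injection, by maximal electroshock or by subcutaneous pentetrazol challenge. Scoring was number protected / number used.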

Mus musculus [18] = test: Anticonvulsant activity in albino Carworth Farms No.1 mouse assessed as protection against 6-Hz electroshock-induced seizures at 100 mg/kg, ip after 0.25 hrs; assay type: functional, organism-based
How it was run: as §5

[19] = Lipophilicity of the compound at 1 mg/ml by RT-TLC analysis relative to 0% methanol; assay type: physicochemical; settings: methanol/water
How it was run: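 Reversed-phase TLC used methanol–water mobile phases of 95–65% methanol. Compounds were applied from 1 mg/mL methanol solutions after 1 h chamber saturation, with UV detection. RM = log(1/Rf − 1) was calculated at each methanol level and extrapolated linearly (RM = RM0 + bC) to 0% methanol to give RM0.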

Mus musculus [20] = test: Anticonvulsant activity in albino Carworth Farms No.1 mouse assessed as protection against subcutaneous dosed pentetrazol-induced seizures at 100 mg/kg, ip after 0.5 hrs; assay type: functional, organism-based
How it was run: as §6

Mus musculus [21] = test: Neurotoxicity in albino Carworth Farms No.1 mouse at 100 mg/kg, ip after 4 hrs by rotarod test; assay type: toxicity, organism-based; settings: in vivo
How it was run: as §4

Mus musculus [22] = test: Anticonvulsant activity in albino Carworth Farms No.1 mouse assessed as protection against 6-Hz electroshock-induced seizures at 100 mg/kg, ip after 0.5 hrs; assay type: functional, organism-based
How it was run: as §5

Mus musculus [23] = test: Neurotoxicity in albino Carworth Farms No.1 mouse at 100 mg/kg, ip after 0.5 hrs by rotarod test; assay type: toxicity, organism-based; settings: in vivo
How it was run: as §4

[24] = Lipophilicity of the compound using 90% methanol in water at 1 mg/ml by RT-TLC analysis; assay type: physicochemical; settings: buffer
How it was run: as §3

Mus musculus [25] = test: Anticonvulsant activity in albino Carworth Farms No.1 mouse assessed as protection against maximal electroshock-induced seizures at 100 mg/kg, ip after 4 hrs; assay type: functional, organism-based
How it was run: as §6

[26] = Lipophilicity of the compound using 85% methanol in water at 1 mg/ml by RT-TLC analysis; assay type: physicochemical; settings: buffer
How it was run: as §3

Mus musculus [27] = test: Anticonvulsant activity in albino Carworth Farms No.1 mouse assessed as protection against subcutaneous dosed pentetrazol-induced seizures at 100 mg/kg, ip after 4 hrs; assay type: functional, organism-based
How it was run: as §6

Mus musculus [28] = test: Anticonvulsant activity in albino Carworth Farms No.1 mouse assessed as protection against 6-Hz electroshock-induced seizures at 100 mg/kg, ip after 2 hrs; assay type: functional, organism-based
How it was run: as §5

[29] = Lipophilicity of the compound using 75% methanol in water at 1 mg/ml by RT-TLC analysis; assay type: physicochemical; settings: buffer
How it was run: as §3

Compound: COc1cccc2c1C(=O)c1c(O)c3c(c(O)c1C2=O)C[C@@](O)(C(=O)CO)C[C@@H]3O[C@H]1C[C@H](N)[C@H](O)[C@H](C)O1 [DOXORUBICIN]
viability at 24 h, 100 µM (in vitro [1]): 48%
viability at 24 h, 10 µM [2]: 77.4%
viability at 24 h, 25 µM (in vitro [3]): 83%
viability at 24 h, 100 µM [4]: 44.9%
viability at 24 h, 50 µM [5]: 51.6%
viability at 24 h, 25 µM [6]: 65.3%
viability at 24 h, 10 µM (in vitro [7]): 91%
viability at 24 h, 50 µM (in vitro [8]): 75%

Compound: CCCC(CCC)C(=O)O [VALPROIC ACID]
ED50 (Rattus norvegicus): 646 mg/kg
ED50 (Mus musculus [9]): 126 mg/kg
ED50 (Mus musculus [10]): 220 mg/kg

Compound: Nc1ccc([N+](=O)[O-])cc1N
Activity (Salmonella typhimurium): 647

Rm [11]: -0.39
Rm [13]: 0.5
Rm [19]: 1.758
Rm [24]: -0.27
Rm [26]: -0.02
Rm [29]: 0.1
Compound: CC(NC(=O)/C=C/c1ccccc1)C(=O)NCN1CCCCC1 (racemic)
Activity (Mus musculus [12]): Non-toxic
Activity (Mus musculus [14]): Non-toxic
Activity (Mus musculus [15]): inactive
Activity (Mus musculus [16]): inactive
Activity (Mus musculus [17]): inactive
Activity (Mus musculus [18]): inactive
Activity (Mus musculus [20]): inactive
Activity (Mus musculus [21]): Non-toxic
Activity (Mus musculus [22]): inactive
Activity (Mus musculus [23]): Non-toxic
Activity (Mus musculus [25]): inactive
Activity (Mus musculus [27]): inactive
Activity (Mus musculus [28]): inactive

Compound: NC(=O)N1c2ccccc2C=Cc2ccccc21 [CARBAMAZEPINE]
ED50 (Rattus norvegicus): > 250 mg/kg
ED50 (Mus musculus [10]): > 50 mg/kg

Source: ChEMBL document CHEMBL3739352, “Anticonvulsant activity, crystal structures, and preliminary safety evaluation of N-trans-cinnamoyl derivatives of selected (un)modified aminoalkanols” (Eur J Med Chem, 2016)
